# Reference: PubChem BioAssay
# Values without a mark were called inactive. Inconclusive results are not listed. Calls of active or inactive are those of the source.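 The calls were made as follows, unless noted: active = RAM network inhibition above 8.4% in each of two replicates, 3 SD over the compound average; inconclusive = above 8.4% inhibition in only one replicate; inactive = 8.4% inhibition or less in each replicate.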
# Tests used:
# [1] = S. cerevisiae growth inhibition in permissive medium (OD615), pilot counter-assay for S. cerevisiae lifespan shortening project, permissive growth control (AID 705;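 active = growth inhibition above 25% in both replicates, a cutoff set 3 SD above the mean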); conditions: OD615, 24 h, at 10 µM, stronger effect = higher value
# In short: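 assay system = Saccharomyces cerevisiae strain carrying genetically modified DeaD replicative-lifespan system | technique = absorbance (optical density) at 615 nm | buffer or medium = permissive raffinose/galactose medium | timing = cells pre-grown 4 h, then 24 h compound exposure, 30 °C humidified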
# [2] = S. cerevisiae growth inhibition in restrictive medium, OD615, pilot screen, restrictive growth control, yeast lifespan reduction project (AID 706;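 active = growth inhibition above a set limit, 3 SD over mean compound inhibition, in both replicates, cut at about 43% in these data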;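 also: modified DeaD lifespan yeast strain shifted to restrictive glucose medium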); conditions: OD615, 48 h, at 10 µM, stronger effect = higher value
# In short: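 System: modified S. cerevisiae. Buffer or medium: CSMM-D glucose medium. Incubation: 4 h pre-growth plus 48 h compound exposure, 30 °C. Detection: absorbance (optical density) measured at 615 nm.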
# [3] = doxorubicin toxicity protection in MRP-1 cells – H69AR cells, CellTiter-Glo, duplicate, MRP-1 activator project, pilot screen (AID 807;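 active = viability increase at or above a cutoff of the median across tested compounds plus 3 SD, cut at about 8.5% in these data, passing the limit was not always enough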;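 also: compound pretreatment 18-22 h then 72 h combined with doxorubicin; 0% = doxorubicin alone and 100% = vehicle without doxorubicin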); conditions: H69AR viability with doxorubicin, CellTiter-Glo luminescence; at 10 µM; stronger effect = higher value
# [4] = viability of HCT116 without oncogenic beta-catenin – human colon tumor cells, pilot screen (AID 823;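 active = cell viability at or below a set limit in both duplicate runs, the limit being the all-compound median minus 4 SD, cut at about 23% in these data, passing the limit was not always enough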;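 also: 0% = wells killed by 20 µM Hyamine and 100% = untreated DMSO cell wells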); conditions: HCT116 beta-catenin knockout viability, CellTiter-Glo, 60 h; at 10 µM; stronger effect = lower value
# [5] = viability of PTEN-null HCT116 cells – cell-based, HCT116 clonal line, CellTiter-Glo, pilot screen (AID 824;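 active = viability at or below 27.92% in each of two runs, the all-compound median minus 4 SD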;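 also: 0% = 20 µM Hyamine control and 100% = vehicle cell control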); conditions: HCT116 PTEN-deleted viability, 60 h, at 10 µM, stronger effect = lower value
# [6] = RAM pathway blockade in budding yeast – dse1pr::URA3 reporter, 5-FOA selection, pilot screen (AID 869;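 active = inhibition over a set limit, the all-compound mean plus 3 SD, in both replicate runs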;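 also: 0% = DMSO wells with no growth and 100% = 10 µM 1-NA-PP1 with full growth; RAM network block rescues cells from 5-FOA so hits raise OD615 growth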); conditions: S. cerevisiae dse1pr::URA3 5-FOA growth, OD615, 2 d; at 10 µM; stronger effect = higher value; strain carries analog-sensitive mutant Cbk1 kinase
# [7] = RAM signaling pathway blockade in yeast – S. cerevisiae, Pdr1DBD-CYC8 efflux-inhibited sensitized strain, primary screen (AID 1298);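 also: 0% = DMSO untreated cells without growth and 100% = 10 µM 1-NA-PP1 full growth; higher means more yeast growth rescued from 5-FOA killing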; conditions: S. cerevisiae cbk1-as DSE1-URA3 strain, 5-FOA growth OD615, 2 d; at 50 µM; stronger effect = higher value
Structure (SMILES),growth inhibition [1] [%],growth inhibition [2] [%],viability increase [3] [%],viability [4],viability [5] [%],inhibition [6] [%],RAM network inhibition [7] [%]
COc1ccc(S(=O)(=O)N(CCc2ccccc2)CC(=O)O)cc1OC,-1.68,10.5,0.57,97.6%,102,1.35,1.09
Cc1ccc(N2C(=O)CC(N3CCN(C4CCc5ccccc5C4)CC3)C2=O)cc1 (configuration not stated),-2.06,1.44,-2.69,102%,98.2,0.215,6.5
O=C(NCc1ccc(Cl)c(Cl)c1)c1cccnc1,-7.96,4.69,-1.74,99%,90.9,0.58,3.32
O=C(c1cc(-c2ccccc2O)on1)N1CCCC1,-4.15,-3.9,-4.17,105%,90.7,3.37,6.42
CSc1ccc(C2C(C#N)=C(N)N(c3ccccc3)C3=C2C(=O)CCC3)cc1 (configuration not stated),-11.5,-19.7,-7.43,69.5%,74.6,1.18,2.23
O=C(C(Cc1ccccc1)n1cccc1)N1CCc2ccccc21 (configuration not stated),-16.3,-9.65,-3.05,81.2%,68.2,2.29,3.93
CC1(C)NC(C)(C)c2nonc2/C1=N\O,-15.2,-9.79,0.39,99.3%,102,1.34,-0.43
CS(=O)(=O)N(CC(=O)NCc1ccco1)c1ccc(Cl)c(C(F)(F)F)c1,-19,-22.3,-3.58,92.8%,88.2,0.705,7.07
COc1ccc(-c2nc(CS(=O)CC(=O)NCc3cccnc3)c(C)o2)cc1OC (configuration not stated),-1.92,-2.94,-2.64,99.5%,94.8,1.42,0.68
O=C(CCN1CCc2ccccc2C1)Nc1ccccc1,-6.32,-8.03,-4.06,89.8%,89.3,2.04,2.39
CCCC(=O)Nc1ccc(N2CCCCC2)cc1,-9.5,-9.51,-2.5,87.2%,94.4,3.02,5.92
COC(=O)CSc1nc2ccccc2nc1SCC(=O)OC,-11.7,-9.89,-2,93.4%,92,2.12,7.83
COC(=O)C1=C(C)NC(=O)CC1c1cccc(Cl)c1Cl (configuration not stated),-13.4,-7.53,-1.92,103%,98,2.15,1.05
CCCCCSc1nc2c(c(=O)[nH]c(=O)n2C)n1CC,-13.1,1.94,-3.9,88%,88,1.18,-1.69
CCCC(=O)c1ccc(N2CCOCC2)c(F)c1,-7.96,-9.48,5.59,98.7%,98.2,-0.25,0.58
Cc1ccc(C2/C(=C(/O)c3ccccc3)C(=O)C(=O)N2CCN2CCOCC2)o1 (configuration not stated),8.83,8.54,-1.8,104%,96.7,0.095,-0.05
CCOC(=O)CCc1c(C)n(CC)c2ncnn2c1=O,-3.41,-0.57,-0.77,102%,101,0.735,0.04
O=C1OC(Nc2nc3ccccc3s2)c2ccccc21 (configuration not stated),-2.46,6.6,0.26,101%,101,0.67,0.48

Structure (SMILES),growth inhibition [1] [%],growth inhibition [2] [%],viability increase [3] [%],viability [4],viability [5] [%],inhibition [6] [%],RAM network inhibition [7] [%]
Cn1c(-n2c(CCN3C(=O)c4ccccc4C3=O)nc3ccccc3c2=O)nc2ccccc21,1.63,-2.29,-4.94,68.2%,81.2,0.65,2.45
Cc1ccc(C(C(=O)NC2CCCC2)N2CCCCC2)cc1 (configuration not stated),-2.54,-13.5,-1.32,86.9%,90.6,2.38,5.61
CCOc1ccccc1N1C(=O)CC(N(O)c2ccccc2)C1=O (configuration not stated),-13.4,-4.14,-5.35,106%,96.3,0.17,12.8
O=C(NCc1ccco1)C1CCCN(S(=O)(=O)c2cccc3cccnc23)C1 (configuration not stated),-10.6,-8.38,-4.15,96.4%,94.4,0.595,0.89
CN1CCN(S(=O)(=O)c2ccc3ccccc3c2)CC1,-0.14,-1.93,-2.23,103%,105,2.92,0.63
Cc1ccc(CSc2nnc(Cn3c(=O)sc4ccccc43)n2C)cc1,-10.6,5.88,2.44,95.8%,88.2,2.75,6.03
COc1ccc(OCC(=O)N(C)Cc2ccccc2)cc1,-3.42,1.48,-2.43,96%,91.7,0.72,0.61
CC1=CS/C(=C(/C#N)C(=O)NCc2ccco2)N1c1ccccc1,-0.435,-4.64,-2.99,117%,97.6,2.08,1.49
c1ccc(CN2CCN(c3nc4ccccc4n4cnnc34)CC2)cc1,-4.76,-16.2,-1.7,94.8%,86,0.625,2.12
Cc1cc(C)cc(N(CC(=O)N2CCn3c2nc2ccccc23)S(=O)(=O)c2c(C)noc2C)c1,-5.97,11.2,-4.06,88.9%,90.9,1.79,10.1
CCOCCCNC(=O)C(NC(=O)CNC(C)=O)c1ccc(Cl)cc1 (configuration not stated),-10.1,-12.2,-0.33,102%,101,2.1,2.91
CCOC(=O)C1C(=O)Oc2ccc3ccccc3c2C1C1CCOC1=O (configuration not stated),-5.13,-1.85,-2.53,99.5%,97.6,0.105,-1.08
O=C(Cn1cc2c(n1)CCCCC2)NCCN1CCOCC1,7.15,10.1,-0.25,107%,97.3,2,2.18
CCN(CC)S(=O)(=O)c1ccc(Cl)c(C(=O)NC)c1,-15.4,-16.3,-0.22,105%,96.4,0.985,3.63
Cn1c(C(=O)N2CCN(c3ccccn3)CC2)cc2c(=O)n(C)c3ccccc3c21,2.93,16.5,-2.39,102%,97.4,0.875,-0.81
O=C1CCc2cc(S(=O)(=O)NC(C(=O)NCc3cccnc3)c3ccccc3)ccc2N1 (configuration not stated),-5.88,4.59,-2.98,100%,98.3,-0.185,3.79
Cc1ccc(-c2nc(CSCC(=O)N3CCN(c4ccccn4)CC3)c(C)o2)cc1,-5.27,15.5,-2.65,20.3% (active),44.5,1.56,-0.57
COC(=O)CSC1=C(C#N)C(c2ccccc2F)CC(=O)N1 (configuration not stated),-9.32,-6.92,-2.29,92.6%,94.1,1.32,0.84
